Values after ≈ are worked out from the molar mass of the structure shown. Active and inactive are the calls of the source. The rule behind the calls is not given here.
Legend:
[1] = tested on: Plasma; test: Protein binding in pooled human plasma by microdialysis; type: ADME, cell-free
In short: (§1)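 In vitro microdialysis at 20, 40, 80, 160 and 320 μg/ml drug, in triplicate, at 37°C. Matrices were THB with 40 g/liter BSA or HSA, pooled adult bovine serum, or untreated pooled human plasma. Probes were perfused with lactated Ringer at 2.0 μl/min, with recovery set in Ringer alone. Samples were taken over a 30-min period and assayed by HPLC-UV. Binding = 1 − dialysate/(recovery × total).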

[2] = target: Albumin (Homo sapiens, UniProt P02768); test: Binding affinity to human serum albumin in THB medium containing 40 g/L HSA; type: ADME; conditions: human serum albumin (40 g/L) in THB medium, read-out: PB (converted); in short: as §1
Sequence of Albumin (Homo sapiens, UniProt P02768) (P02768 whole entry): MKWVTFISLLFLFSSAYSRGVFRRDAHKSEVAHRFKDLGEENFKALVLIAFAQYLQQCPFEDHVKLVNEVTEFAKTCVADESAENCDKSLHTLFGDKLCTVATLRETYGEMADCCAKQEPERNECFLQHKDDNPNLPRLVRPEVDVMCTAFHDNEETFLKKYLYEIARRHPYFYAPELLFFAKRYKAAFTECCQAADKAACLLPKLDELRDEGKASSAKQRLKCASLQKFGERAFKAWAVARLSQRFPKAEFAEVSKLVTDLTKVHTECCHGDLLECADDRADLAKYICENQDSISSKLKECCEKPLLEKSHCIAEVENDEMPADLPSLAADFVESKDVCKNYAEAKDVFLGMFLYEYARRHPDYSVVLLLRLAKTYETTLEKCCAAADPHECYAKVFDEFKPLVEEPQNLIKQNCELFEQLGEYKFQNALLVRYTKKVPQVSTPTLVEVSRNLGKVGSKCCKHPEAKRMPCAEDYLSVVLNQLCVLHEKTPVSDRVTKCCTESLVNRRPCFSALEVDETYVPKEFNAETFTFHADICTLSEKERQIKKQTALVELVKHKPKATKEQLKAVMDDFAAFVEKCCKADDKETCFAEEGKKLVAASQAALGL

[3] = target: T1, Albumin (Bos taurus, UniProt P02769); test: Binding affinity to pooled adult bovine serum albumin; type: ADME; conditions: cattle, read-out: PB (converted); in short: as §1
T1 sequence (P02769 whole entry): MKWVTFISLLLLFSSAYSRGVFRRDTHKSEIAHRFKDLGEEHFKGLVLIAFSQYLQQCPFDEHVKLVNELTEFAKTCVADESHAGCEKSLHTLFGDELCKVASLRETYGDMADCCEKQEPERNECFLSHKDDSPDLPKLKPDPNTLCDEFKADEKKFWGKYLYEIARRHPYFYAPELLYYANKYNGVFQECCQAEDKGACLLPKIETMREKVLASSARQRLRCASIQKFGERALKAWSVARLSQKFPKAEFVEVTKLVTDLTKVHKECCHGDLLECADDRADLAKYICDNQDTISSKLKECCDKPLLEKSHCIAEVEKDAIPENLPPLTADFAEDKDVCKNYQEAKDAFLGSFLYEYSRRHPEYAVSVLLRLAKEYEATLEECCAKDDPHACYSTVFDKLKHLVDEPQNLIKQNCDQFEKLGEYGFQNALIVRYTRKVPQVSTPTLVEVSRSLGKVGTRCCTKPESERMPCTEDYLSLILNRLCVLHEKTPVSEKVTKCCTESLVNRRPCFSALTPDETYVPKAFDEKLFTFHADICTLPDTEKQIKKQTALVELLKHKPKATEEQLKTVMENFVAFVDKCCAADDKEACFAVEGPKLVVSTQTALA

[4] = target: T1, Albumin; test: Binding affinity to bovine serum albumin in THB medium containing 40 g/L BSA; type: ADME; conditions: cattle, bovine serum albumin (40 g/L) in THB medium; read-out: PB (converted); in short: as §1
[5] = Plasma protein binding in human at < 100 ug/ml; type: ADME, cell-free; conditions: read-out: PPB (converted)
[6] = tested on: Plasma; test: Plasma protein binding in human at 400 ug/ml; type: ADME, cell-free
[7] = Plasma protein binding in healthy human 1t […], iv administered as single dose by LC-MS-MS method; type: ADME, organism-based; conditions: read-out: PPB (converted)
[8] = tested on: Escherichia coli; test: Antimicrobial activity against Escherichia coli ATCC 25922 by serial dilution twofold broth microdilution method; type: functional; conditions: in the assay text read “macrodilution” for “microdilution”
In short: (§2)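 Broth macrodilution, serial twofold dilutions, run per CLSI guidelines. Media were MHB (E. coli) or THB (S. pneumoniae), used with or without 40 g/liter BSA or HSA; supplemented broth was 0.2-μm filtered and adjusted to pH 7.4. Inoculum came from overnight 5% sheep blood agar colonies set to 0.5 McFarland in saline and diluted in broth to ~5 × 10⁵ CFU/ml. Six determinations; values reported as modes.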

[9] = tested on: Escherichia coli; test: Antimicrobial activity against Escherichia coli ATCC 25922 by serial dilution twofold broth microdilution method in presence of 40 g/L bovine serum albumin; type: functional; conditions: in the assay text read “macrodilution” for “microdilution”; in short: as §2
[10] = tested on: Streptococcus pneumoniae; test: Antimicrobial activity against penicillin-sensitive Streptococcus pneumoniae ATCC 6303 by serial dilution twofold broth microdilution method; type: functional; conditions: in the assay text read “macrodilution” for “microdilution”; in short: as §2
[11] = tested on: Streptococcus pneumoniae; test: Antimicrobial activity against penicillin-sensitive Streptococcus pneumoniae ATCC 6303 by serial dilution twofold broth microdilution method in presence of 40 g/L bovine serum albumin; type: functional; conditions: in the assay text read “macrodilution” for “microdilution”; in short: as §2
[12] = tested on: Streptococcus pneumoniae; test: Antimicrobial activity against penicillin-sensitive Streptococcus pneumoniae ATCC 6303 by serial dilution twofold broth microdilution method in presence of 40 g/L human serum albumin; type: functional; conditions: in the assay text read “macrodilution” for “microdilution”; in short: as §2
[13] = tested on: Escherichia coli; test: Bactericidal activity against Escherichia coli ATCC 25922 at 8 times MIC after 24 hrs by time kill analysis; type: functional, organism-based
[14] = tested on: Streptococcus pneumoniae; test: Bactericidal activity against penicillin-sensitive Streptococcus pneumoniae ATCC 6303 at 8 times MIC after 24 hrs by time kill analysis; type: functional, organism-based
[15] = tested on: Escherichia coli; test: Bactericidal activity against Escherichia coli ATCC 25922 at 8 times MIC after 24 hrs by time kill analysis in presence of 40 g/L human serum albumin; type: functional, organism-based
[16] = tested on: Streptococcus pneumoniae; test: Bactericidal activity against penicillin-sensitive Streptococcus pneumoniae ATCC 6303 at 8 times MIC after 24 hrs by time kill analysis in presence of 40 g/L human serum albumin; type: functional, organism-based
[17] = tested on: Escherichia coli; test: Antimicrobial activity against Escherichia coli ATCC 25922 assessed as maximum killing rate constant; type: functional
In short: (§3)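 Constant-concentration time-kill curves, 6 h, in triplicate. […] Inoculum of ~5 × 10⁵ CFU/ml was grown 2 h before drug was added. Samples taken 0–6 h were counted by droplet plating after 20–24 h at 37°C. A two-compartment model (susceptible plus persister cells) was fitted simultaneously across conditions to obtain growth and maximal kill rate constants.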

[18] = tested on: Streptococcus pneumoniae; test: Antimicrobial activity against penicillin-sensitive Streptococcus pneumoniae ATCC 6303 assessed as maximum killing rate constant; type: functional; in short: as §3
[19] = tested on: Escherichia coli; test: Antimicrobial activity against Escherichia coli ATCC 25922 assessed as growth rate constant; type: functional; in short: as §3
[20] = tested on: Streptococcus pneumoniae; test: Antimicrobial activity against penicillin-sensitive Streptococcus pneumoniae ATCC 6303 assessed as growth rate constant; type: functional; in short: as §3
[21] = tested on: Escherichia coli; test: Antimicrobial activity against Escherichia coli ATCC 25922; type: functional, organism-based; in short: as §2
[22] = tested on: Escherichia coli; test: Antimicrobial activity against Escherichia coli ATCC 25922 in presence of bovine serum albumin; type: functional, organism-based; in short: as §2
[23] = tested on: Escherichia coli; test: Antimicrobial activity against Escherichia coli ATCC 25922 by in presence of human serum albumin; type: functional, organism-based; in short: as §2
[24] = tested on: Streptococcus pneumoniae; test: Antimicrobial activity against penicillin-sensitive Streptococcus pneumoniae ATCC 6303; type: functional, organism-based; in short: as §2
[25] = tested on: Streptococcus pneumoniae; test: Antimicrobial activity against penicillin-sensitive Streptococcus pneumoniae ATCC 6303 in presence of bovine serum albumin; type: functional, organism-based; in short: as §2
[26] = tested on: Streptococcus pneumoniae; test: Antimicrobial activity against penicillin-sensitive Streptococcus pneumoniae ATCC 6303 in presence of human serum albumin; type: functional, organism-based; in short: as §2
[27] = tested on: Escherichia coli; test: Bactericidal activity against Escherichia coli ATCC 25922 at 8 times MIC after 6 hrs by time kill analysis in presence of 40 g/L bovine serum albumin
[28] = tested on: Escherichia coli; test: Antimicrobial activity against Escherichia coli ATCC 25922 by serial dilution twofold broth macrodilution method in presence of 40 g/L human serum albumin
[29] = tested on: Streptococcus pneumoniae; test: Bactericidal activity against penicillin-sensitive Streptococcus pneumoniae ATCC 6303 at 8 times MIC after 6 hrs by time kill analysis in presence of 40 g/L bovine serum albumin

SMILES	PPB [1] [%]	fraction unbound [2]	fraction unbound [3]	fraction unbound [4]	fraction unbound [7]	MIC [8] [µg/mL]	MIC [9] [µg/mL]	MIC [10] [µg/mL]	MIC [11] [µg/mL]	MIC [12] [µg/mL]	Activity [13]	Activity [14]	Kkmax [17] [h⁻¹]	Kkmax [18] [h⁻¹]	Ks [19] [h⁻¹]	Ks [20] [h⁻¹]	EC50 [21] [µg/mL]	EC50 [22] [µg/mL]	EC50 [23] [µg/mL]	EC50 [24] [µg/mL]	also measured
CO/N=C(\C(=O)N[C@@H]1C(=O)N2C(C(=O)O)=C(CSc3nc(=O)c(=O)[nH]n3C)CS[C@H]12)c1csc(N)n1 [CEFTRIAXONE]	76.8	0.431	0.693	0.798	0.17	–	–	–	–	–	–	–	–	–	–	–	–	–	–	–	fraction unbound [5]: 0.1; PPB [6]: 60%
CO/N=C(\C(=O)N[C@@H]1C(=O)N2C(C(=O)O)=C(CSc3nc(=O)c(O)nn3C)CS[C@H]12)c1csc(N)n1 [CEFTRIAXONE]	–	–	–	–	–	0.064 (≈ 0.115 µM)	0.064	0.01 (≈ 0.018 µM)	0.02	0.16	Active	Active	6.34	3.59	2.4	1.56	0.027 (≈ 0.0487 µM)	0.057	1.1	0.004 (≈ 0.00721 µM)	Activity [15]: inactive; Activity [16]: inactive; EC50 [25]: 0.015 µg/mL; EC50 [26]: 0.084 µg/mL; Activity [27]: inactive; MIC [28]: 2 µg/mL; Activity [29]: inactive
C[C@@H](O)[C@H]1C(=O)N2C(C(=O)O)=C(S[C@@H]3CN[C@H](C(=O)Nc4cccc(C(=O)O)c4)C3)[C@H](C)[C@H]12 [ERTAPENEM]	73.8	0.822	0.617	0.876	0.16	0.015 (≈ 0.0315 µM)	0.015	0.025 (≈ 0.0526 µM)	0.025	0.025	Active	Active	6.02	3.28	2.76	2.28	0.01 (≈ 0.021 µM)	0.02	0.014	0.01 (≈ 0.021 µM)	EC50 [25]: 0.01 µg/mL; EC50 [26]: 0.019 µg/mL; MIC [28]: 0.03 µg/mL
